Measured values reported in ChEMBL document CHEMBL1123247, “Nucleoside conjugates. 7. Synthesis and antitumor activity of 1-beta-D-arabinofuranosylcytosine conjugates of ether lipids” (J Med Chem, 1986).

What was measured:
Assay type in all cases: functional, Mus musculus
L1210 [1] = assay: Antitumor activity against the ip implanted L1210 leukemia in mice expressed as optimal dose (1-5qd treatment schedule) required to produce greatest increase in life span was determined
Method in brief: (§1)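 DBA/2J mice, groups of 6 (23-28 g), were inoculated ip with 1 × 10^6 L1210 cells on day 0. Dosing was ip from 24 h, in 0.9% NaCl with 0.5% Tween-80 (sonicated solution or suspension). Mice were observed daily until death or day 45. Median survival T/C followed NCI protocols, and ILS = (T/C − 1) × 100. Active range means doses giving ILS ≥25%; optimal dose means greatest ILS.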

L1210 [2] = assay: Antitumor activity against the ip implanted L1210 leukemia in mice expressed as optimal dose (1 qd treatment schedule) required to produce greatest increase in life span was determined; method in brief: as §1
L1210 [3] = assay: Antitumor activity was determined against the ip implanted L1210 leukemia in mice by change in […] at 400 mg/kg (treatment of 1qd schedule) dosage; conditions: route intraperitoneal
Method in brief: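 DBA/2J mice, 6 per group (wt 23-28 g), inoculated ip with 1×10^6 L1210 cells on day 0. Treatment was given ip in 0.9% NaCl with 0.5% Tween-80, starting 24 h later. Weight change was taken on day 8. Mice were observed daily until death or 45 days. Median survival T/C and %ILS = (T/C − 1) × 100 came from survivors per NCI protocols, and 45-day survivors were counted.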

L1210 [4] = assay: Antitumor activity was determined against the ip implanted L1210 leukemia in mice by 45-day survivors in mice at 400 mg/kg (treatment of 1qd schedule) dosage; conditions: route intraperitoneal
Method in brief: (§2)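 DBA/2J mice in groups of 6 (wt 23-28 g) were inoculated ip with 1×10^6 L1210 cells on day 0. Dosing was ip from 24 h, in 0.9% NaCl with 0.5% Tween-80 (conjugates sonicated), across a range of doses. Mice were observed daily until death or 45 days. Median T/C was computed from survivors per NCI protocols, and ILS = (T/C − 1)×100.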

L1210 [5] = assay: Antitumor activity was determined against the ip implanted L1210 leukemia in mice by percent increase in life span at 400 mg/kg (treatment of 1qd schedule) dosage; conditions: route intraperitoneal; method in brief: as §2
P388 [6] = assay: Antitumor activity was determined against the ip implanted P388 leukemia in mice by percent increase in life span at 500 mg/kg (treatment of 1qd schedule) dosage; conditions: route intraperitoneal
Method in brief: (§3)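 DBA/2J mice, 23-33 g, in groups of 6, were inoculated ip with 1×10^6 P388 cells on day 0. Dosing was ip from 24 h on the stated schedules, in 0.9% NaCl with 0.5% Tween-80 (sonicated solution or suspension). Survival was followed daily until death or 45 days. Median T/C was calculated from survivors per NCI protocols, with ILS = (T/C − 1) × 100.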

P388 [7] = assay: Antitumor activity was determined against the ip implanted P388 leukemia in mice by percent increase in life span at 60 mg/kg (1-5qd treatment schedule) dosage; conditions: route intraperitoneal; method in brief: as §3
P388 [8] = assay: Antitumor activity was determined against the ip implanted P388 leukemia in mice by 45-day survivors in mice at 500 mg/kg (treatment of 1qd schedule) dosage; conditions: route intraperitoneal; method in brief: as §3
P388 [9] = assay: Antitumor activity was determined against the ip implanted P388 leukemia in mice by 45-day survivors in mice at 60 mg/kg (1-5qd treatment schedule) dosage; conditions: route intraperitoneal; method in brief: as §3
P388 [10] = assay: Antitumor activity against ip implanted P388 leukemia in mice expressed as active dose range (1-5qd treatment schedule) required to produce increase in life span by >25% was determined; Range is 40-80
Method in brief: (§4)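 P388 leukemia: 1 × 10^6 cells were given ip on day 0 to DBA/2J mice, groups of 6 (23-33 g). Treatment was ip from 24 h after inoculation, vehicle 0.9% NaCl with 0.5% Tween-80. Mice were observed daily until death or 45 days. Median survival T/C was calculated from survivors per NCI protocols, and ILS = (T/C − 1) × 100. Active range means doses giving ILS ≥25%; optimal dose means greatest ILS.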

P388 [11] = assay: Antitumor activity was determined against the ip implanted P388 leukemia in mice by change in […] at 500 mg/kg (treatment of 1qd schedule) dosage; conditions: route intraperitoneal
Method in brief: (§5)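 P388 leukemia, 1×10^6 cells implanted ip on day 0 into DBA/2J mice, groups of 6 (wt 23-33 g). Dosing ip started 24 h post-inoculation, vehicle 0.9% NaCl containing 0.5% Tween-80. Animals were observed daily until death or 45 days. Outputs were weight change, median survival T/C from survivors per NCI protocols, and %ILS = (T/C − 1) × 100.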

P388 [12] = assay: Antitumor activity was determined against the ip implanted P388 leukemia in mice by change in […] at 60 mg/kg (1-5qd treatment schedule) dosage; conditions: route intraperitoneal; method in brief: as §5
P388 [13] = assay: Antitumor activity against ip implanted P388 leukemia in mice expressed as active dose range (1 qd treatment schedule) required to produce increase in life span by >25% was determined; Range is 200-500; method in brief: as §4
P388 [14] = assay: Antitumor activity against the ip implanted P388 leukemia in mice expressed as optimal dose (1,5,9qd treatment schedule) required to produce greatest increase in life span was determined; design: unit: mg/kg; method in brief: as §4
P388 [15] = assay: (§6) Antitumor activity against the ip implanted P388 leukemia in mice expressed as optimal dose (1-5qd treatment schedule) required to produce greatest increase in life span was determined; design: unit: mg/kg; method in brief: as §4
P388 [16] = assay: Antitumor activity against the ip implanted P388 leukemia in mice expressed as optimal dose (1 qd treatment schedule) required to produce greatest increase in life span was determined; method in brief: as §4
L1210 [17] = assay: Antitumor activity against the ic implanted L1210 lymphoid leukemia in mice expressed as optimal dose (1-5qd treatment schedule) required to produce greatest increase in life span was determined
Method in brief: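 DBA/2J mice, groups of 6 (26-32 g), got 1 × 10^5 L1210 cells ic on day 0. Dosing was ip starting 24 h later, as a sonicated solution or suspension in 0.9% NaCl with 0.5% Tween-80, over a wide dose range. Mice were followed daily until death. Median survival T/C was taken from survivors per NCI protocols, and ILS = (T/C − 1) × 100. Active range means doses giving ILS ≥25%; optimal dose means greatest ILS.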

P388 [18] = assay: Antitumor activity was determined against the ip implanted P388 leukemia in mice by percent median survival rate (treated/control) at 133 mg/kg (treatment of 1,5,9qd schedule) dosage; >45.0/11.0; conditions: route intraperitoneal; method in brief: as §3
P388 [19] = assay: Antitumor activity was determined against the ip implanted P388 leukemia in mice by change in […] at 133 mg/kg (treatment of 1,5,9qd schedule) dosage; conditions: route intraperitoneal; method in brief: as §5
P388 [20] = assay: Antitumor activity was determined against the ip implanted P388 leukemia in mice by percent increase in life span at 133 mg/kg (treatment of 1,5,9qd schedule) dosage; conditions: route intraperitoneal; method in brief: as §3
P388 [21] = assay: Antitumor activity was determined against the ip implanted P388 leukemia in mice by 45-day survivors in mice at 133 mg/kg (treatment of 1,5,9qd schedule) dosage; conditions: route intraperitoneal; method in brief: as §3
P388 [22] = assay: as §6; method in brief: as §4
P388 [23] = assay: Antitumor activity was determined against the ip implanted P388 leukemia in mice by range in survival days at 200 mg/kg (treatment of 1-5qd schedule) dosage; Range is 22-24; conditions: route intraperitoneal

SMILES | Optimal dose (L1210 [1]) | Optimal dose (L1210 [2]) | Weight change (L1210 [3]) | Survivors (L1210 [4]) | ILS (L1210 [5]) | ILS (P388 [6]) | ILS (P388 [7]) | Survivors (P388 [8]) | Survivors (P388 [9]) | Active dose range (P388 [10]) | Weight change (P388 [11]) | Weight change (P388 [12]) | Active dose range (P388 [13]) | Optimal dose (P388 [14]) | Optimal dose (P388 [15]) | Optimal dose (P388 [16]) | Optimal dose (L1210 [17]) | T/C (P388 [18]) | Weight change (P388 [19]) | ILS (P388 [20]) | also measured
CCCCCCCCCCCCCCCCCCOCC(COP(=O)(O)OP(=O)(O)OC[C@H]1O[C@@H](n2ccc(N)nc2=O)[C@@H](O)[C@@H]1O)OC(=O)CCCCCCCCCCCCCCC (mixture of isomers) | 100 mg | 400 mg/kg/day | -1 g mouse-1 | 0 | 257 | >309 | 109 | 4 | 0 | 40 mg/kg/day | -0.07 g mouse-1 | -0.12 g mouse-1 | 200 mg/kg/day | 67 mg | 60 mg | 500 mg | – | – | – | – | –
CCCCCCCCCCCCCCCC(=O)OC[C@H](COP(=O)(O)OP(=O)(O)OC[C@H]1O[C@@H](n2ccc(N)nc2=O)[C@@H](O)[C@@H]1O)OC(=O)CCCCCCCCCCCCCCC | 40 mg | 300 mg/kg/day | – | – | – | – | >309 | – | 5 | 40 mg/kg/day | – | -1.92 g mouse-1 | 200 mg/kg/day | 133 mg | 60 mg | 500 mg | 80 mg | >45% | -1.43 g mouse-1 | >309 | Survivors (P388 [21]): 4
CCCCCCCCCCCCCCCCOCC(COP(=O)(O)OP(=O)(O)OC[C@H]1O[C@@H](n2ccc(N)nc2=O)[C@@H](O)[C@@H]1O)OC(=O)CCCCCCCCCCCCCCC (mixture of isomers) | 80 mg | 400 mg/kg/day | 1.47 g mouse-1 | 0 | 293 | – | – | – | – | – | – | – | – | 133 mg | – | 300 mg | 100 mg | >45% | -0.25 g mouse-1 | >309 | Survivors (P388 [21]): 4; Optimal dose (P388 [22]): 60 mg
Nc1ccn([C@@H]2O[C@H](CO)[C@@H](O)[C@@H]2O)c(=O)n1 [CYTARABINE] | 200 mg | 400 mg/kg/day | 2.37 g mouse-1 | 0 | 19 | 36 | – | 0 | – | – | 0.72 g mouse-1 | – | – | – | – | 500 mg | 300 mg | – | – | – | Range (P388 [23]): 22; Optimal dose (P388 [22]): 200 mg
